Measured values taken from ChEMBL document CHEMBL1155723, “Cytotoxic pheophorbide-related compounds from Clerodendrum calamitosum and C. cyrtophyllum” (2001).
Converted amounts (≈) assume the structure as drawn. The source made the active and inactive calls. The calls are words filed in the database; no cut-off is given here.

Assays:
[1] = test system: 1A9; assay: Cytotoxicity against human 1A9 cells after 72 hrs by SRB assay; format: functional; settings: 1A9, 72 h, read-out: ED50 (the source's name)
How it was run: (§1)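 Stock cultures kept in RPMI-1640 with 25 mM HEPES, 0.2% (w/v) NaHCO3, 10% (v/v) FBS and 100 µg/mL kanamycin at 37 °C, 5% CO2. Trypsinized cells seeded at 2500-10 000 per well and exposed 72 h at 37 °C to graded concentrations from DMSO stocks (final DMSO ≤2% v/v). Cells fixed with cold 50% TCA, stained with 0.4% SRB, A562 read. ED50 interpolated from dose-response, triplicate.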

[2] = test system: HCT-8; assay: Cytotoxicity against human HCT8 cells after 72 hrs by SRB assay; format: functional; settings: HCT-8, 72 h, read-out: ED50 (the source's name); how it was run: as §1
[3] = test system: HTC; assay: Cytostatic activity against rat HTC cells at 33 ug/ml; format: functional, cell-based
[4] = test system: A549; assay: Cytotoxicity against human A549 cells after 72 hrs by SRB assay; format: functional; settings: A549, 72 h, read-out: ED50 (the source's name); how it was run: as §1
[5] = test system: HTC; assay: Cytostatic activity against rat HTC cells at 66 ug/ml under direct photoirradiation; format: functional, cell-based
[6] = test system: HTC; assay: Cytostatic activity against rat HTC cells at 66 ug/ml; format: functional, cell-based
[7] = test system: SK-MEL; assay: Cytotoxicity against human SK-MEL cells after 72 hrs by SRB assay; format: functional; settings: read-out: ED50 (the source's name); how it was run: as §1
[8] = test system: KB; assay: Cytotoxicity against human KB cells after 72 hrs by SRB assay; format: functional; settings: read-out: ED50 (the source's name); how it was run: as §1
[9] = test system: MCF7; assay: Cytotoxicity against human MCF7 cells after 72 hrs by SRB assay; format: functional; settings: MCF7, 72 h, read-out: ED50 (the source's name); how it was run: as §1
[10] = Cytotoxicity against human CAKI cells after 72 hrs by SRB assay; format: functional; settings: read-out: ED50 (the source's name); how it was run: as §1
[11] = test system: HTC; assay: Cytostatic activity against rat HTC cells at 33 ug/ml under direct photoirradiation; format: functional, cell-based
[12] = test system: KB; assay: Selectivity for human KB-7d cells to human KB cells; format: functional
[13] = test system: KB; assay: Selectivity for human KB-VCR cells to human KB cells; format: functional
[14] = test system: KB; assay: Selectivity for human KB-CPT cells to human KB cells; format: functional

Structure (SMILES)	EC50 [1]	EC50 [2]	Activity [3]	EC50 [4]	Activity [5]	Activity [6]	EC50 [7]	EC50 [8]	EC50 [9]	EC50 [10]	Activity [11]	fold change (FC) [12]	fold change (FC) [13]	fold change (FC) [14]
C=Cc1c(C)c2cc3nc(c(C(=O)C(=O)OC)c4[nH]c(cc5nc(cc1[nH]2)C(C)=C5CC)c(C)c4C(=O)OC)[C@@H](CCC(=O)OC)[C@@H]3C	0.2 µg/mL (≈ 0.306 µM)	0.79 µg/mL (≈ 1.21 µM)	inactive	0.49 µg/mL (≈ 0.751 µM)	Active	inactive	1.1 µg/mL (≈ 1.69 µM)	0.2 µg/mL (≈ 0.306 µM)	0.73 µg/mL (≈ 1.12 µM)	0.55 µg/mL (≈ 0.843 µM)	Active	–	–	–
C=Cc1c(C)c2cc3nc(c4c5[nH]c(cc6nc(cc1[nH]2)C(C)=C6CC)c(C)c5C(=O)[C@]4(O)C(=O)OC)[C@@H](CCC(=O)O)[C@@H]3C	1.2 µg/mL (≈ 1.97 µM)	> 4 µg/mL	inactive	> 4 µg/mL	Active	inactive	4 µg/mL (≈ 6.57 µM)	1.3 µg/mL (≈ 2.14 µM)	> 4 µg/mL	3 µg/mL (≈ 4.93 µM)	Active	–	–	–
C=Cc1c(C)c2cc3nc(c4c5[nH]c(cc6nc(cc1[nH]2)C(C)=C6CC)c(C)c5C(=O)[C@]4(O)C(=O)OC)[C@@H](CCC(=O)OC)[C@@H]3C	0.27 µg/mL (≈ 0.434 µM)	0.4 µg/mL (≈ 0.642 µM)	inactive	0.47 µg/mL (≈ 0.755 µM)	Active	inactive	0.84 µg/mL (≈ 1.35 µM)	0.3 µg/mL (≈ 0.482 µM)	0.45 µg/mL (≈ 0.723 µM)	1.9 µg/mL (≈ 3.05 µM)	Active	0.8	>57	1.1
C=Cc1c(C)c2cc3nc(c4c5[nH]c(cc6nc(cc1[nH]2)C(C)=C6CC)c(C)c5C(=O)[C@]4(O)C(=O)OC)[C@@H](CCC(=O)OC/C=C(\C)CCCC(C)CCCC(C)CCCC(C)C)[C@@H]3C (stereo not given in full)	22 µg/mL (≈ 24.8 µM)	14 µg/mL (≈ 15.8 µM)	–	15 µg/mL (≈ 16.9 µM)	–	–	14 µg/mL (≈ 15.8 µM)	12 µg/mL (≈ 13.5 µM)	8.8 µg/mL (≈ 9.92 µM)	19 µg/mL (≈ 21.4 µM)	–	–	–	–
C=Cc1c(C)c2cc3nc(c4c5[nH]c(cc6nc(cc1[nH]2)C(C=O)=C6CC)c(C)c5C(=O)[C@@H]4C(=O)OC)[C@@H](CCC(=O)OC/C=C(\C)CCCC(C)CCCC(C)CCCC(C)C)[C@@H]3C (stereo not given in full)	–	–	–	–	–	–	–	–	–	–	Active	–	–	–
C=Cc1c(C)c2cc3nc(c4c5[nH]c(cc6nc(cc1[nH]2)C(C)=C6CC)c(C)c5C(=O)[C@]4(O)C(=O)OC)[C@@H](CCC(=O)OC/C=C(\C)CCCC(C)CCCC(C)CC(O)CC(C)C)[C@@H]3C (mixture of isomers)	–	–	–	–	–	–	–	–	–	–	Active	–	–	–
COc1cc([C@@H]2c3cc4c(cc3[C@@H](O[C@@H]3O[C@@H]5CO[C@@H](C)O[C@H]5[C@H](O)[C@H]3O)[C@H]3COC(=O)[C@H]23)OCO4)cc(OC)c1O [ETOPOSIDE]	–	–	–	–	–	–	–	–	–	–	–	119	153	1
C=Cc1c(C)c2cc3nc(c4c5[nH]c(cc6nc(cc1[nH]2)C(C)=C6CC)c(C)c5C(=O)[C@@H]4C(=O)OC)[C@@H](CCC(=O)OC)[C@@H]3C [METHYL PHEOPHORBIDE A]	0.26 µg/mL (≈ 0.429 µM)	1 µg/mL (≈ 1.65 µM)	inactive	0.83 µg/mL (≈ 1.37 µM)	Active	inactive	1.2 µg/mL (≈ 1.98 µM)	0.23 µg/mL (≈ 0.379 µM)	0.95 µg/mL (≈ 1.57 µM)	0.62 µg/mL (≈ 1.02 µM)	Active	–	–	–
CC(=O)O[C@H]1C(=O)[C@@]2(C)[C@H]([C@H](OC(=O)c3ccccc3)[C@]3(O)C[C@H](OC(=O)[C@H](O)[C@@H](NC(=O)c4ccccc4)c4ccccc4)C(C)=C1C3(C)C)[C@]1(OC(C)=O)CO[C@@H]1C[C@@H]2O [PACLITAXEL]	–	–	–	–	–	–	–	–	–	–	–	1	15	1
C=Cc1c(C)c2cc3nc(c4c5[nH]c(cc6nc(cc1[nH]2)C(C)=C6CC)c(C)c5C(=O)[C@@H]4C(=O)OC)[C@@H](CCC(=O)O)[C@@H]3C [PHEOPHORBIDE A]	0.48 µg/mL (≈ 0.81 µM)	1.5 µg/mL (≈ 2.53 µM)	inactive	1.5 µg/mL (≈ 2.53 µM)	Active	inactive	0.91 µg/mL (≈ 1.54 µM)	0.46 µg/mL (≈ 0.776 µM)	1.6 µg/mL (≈ 2.7 µM)	0.88 µg/mL (≈ 1.48 µM)	Active	1	0.6	1.1
C=Cc1c(C)c2cc3nc(c(C(=O)C(=O)OC)c4[nH]c(cc5nc(cc1[nH]2)C(C)=C5CC)c(C)c4C(=O)OC)[C@@H](CCC(=O)O)[C@@H]3C [PURPURIN 7 DIMETHYL ESTER]	0.64 µg/mL (≈ 1 µM)	1.6 µg/mL (≈ 2.51 µM)	inactive	1.8 µg/mL (≈ 2.82 µM)	Active	inactive	1.1 µg/mL (≈ 1.72 µM)	0.7 µg/mL (≈ 1.1 µM)	1.6 µg/mL (≈ 2.51 µM)	1.3 µg/mL (≈ 2.04 µM)	Active	0.7	0.5	1
